Assay outcomes (PubChem BioAssay)
Shown are actives, neighbours in structure and some others; about 2.3% of the full set was active somewhere.
CFTR F508del cor: correctors of CFTR F508del function in bronchial epithelial cells | AID 720511 | activity (quench increase), % at 7.58 µM | CFBE cells, YFP halide quenching; stimulated with forskolin plus potentiator P3; % fluorescence drop versus neutral controls | 0.36% of 350,000 active;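 active means mean added fluorescence quench of at least 8% versus neutral control, with both replicates also reaching 8%; inconclusive means only one of the mean or replicate conditions met; inactive means mean below 8% and not both replicates reaching 8%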;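 further: cells transiently co-express mutant CFTR-F508del with the halide-sensitive YFP; corrector assay measuring rescue of mutant channel to the surface after 24 h compound exposure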
DENV2 CPE: DENV2-induced cell death inhibition. AID 651640. DENV2-infected cells, cytopathic effect rescue, plate reader. 1.7% of 350,000 active. CPE inhibition, % at 9.99 µM; in the data active means CPE inhibition above about 20%, passing the limit was not always enough; inconclusive means no clear call, values can overlap the other calls; tested in BHK-21 cells;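 further: 0% = median of neutral control wells and 100% = median of positive control wells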
Cneo AK release: Cryptococcus neoformans lysis via adenylate kinase release; C. neoformans lysis, adenylate kinase release luminescence, 4 h; normalised: neutral wells 0, clomiphene wells 100; lysis activity, % at 15 µM; 0.2% of 360,000 active; AID 651654;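 active means mean lysis activity across replicates of at least 80%, whatever share of replicates individually reach that level; inactive means mean lysis activity below 80%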
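Material – log-phase Cryptococcus neoformans yeast cells · Input – 5 × 10^6 yeast cells/mL · Medium – fresh YPD growth medium · Doses – single compound concentration per well · Timing – static 4 h at 37 °C with compound, 1 h detection · Detection – adenylate kinase release luminescence · Read-out – signal increase indicating cell lysis · Control set – Clomiphene as positive lysis control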
PDI turbidity: blocks human protein disulfide isomerase activity; PDI insulin aggregation turbidity, A650, 90 min; inhibition, % at 10 µM; 0.052% of 350,000 active; AID 588391;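 active means mean inhibition across replicates of 30% or more, whatever share of single replicates reach that level; inconclusive means mean inhibition below 30% while every single replicate reaches 30%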
C2C12 statin: suppressors of simvastatin-induced myotoxicity in C2C12 myotubes. rescue of ATP level, % at 7.49 µM. 0.78% of 330,000 active. AID 602340. ATP luminescence, 48 h; scaled: DMSO 0, geranylgeraniol control 100;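 active means mean ATP rescue above about 67%, or every replicate alone reaching that limit, limit read from the data, passing the limit was not always enough; inconclusive means no clear call, values can overlap the other calls; inactive means mean under the limit and some replicate under it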;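 further: myotubes were challenged with 10 µM simvastatin during compound exposure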
ERp5 block: blocks human ERp5 reductase activity on insulin; ERp5 insulin aggregation, absorbance 650 nm, 90 min; Q15084; inhibition, % at 9.99 µM; 0.05% of 350,000 active;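 active means mean replicate inhibition above about 25%, with every replicate also reaching it, limit read from the data, passing the limit was not always enough; inconclusive means only one of those two criteria met; inactive means neither criterion met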
Target sequence (Q15084 whole entry, looked up): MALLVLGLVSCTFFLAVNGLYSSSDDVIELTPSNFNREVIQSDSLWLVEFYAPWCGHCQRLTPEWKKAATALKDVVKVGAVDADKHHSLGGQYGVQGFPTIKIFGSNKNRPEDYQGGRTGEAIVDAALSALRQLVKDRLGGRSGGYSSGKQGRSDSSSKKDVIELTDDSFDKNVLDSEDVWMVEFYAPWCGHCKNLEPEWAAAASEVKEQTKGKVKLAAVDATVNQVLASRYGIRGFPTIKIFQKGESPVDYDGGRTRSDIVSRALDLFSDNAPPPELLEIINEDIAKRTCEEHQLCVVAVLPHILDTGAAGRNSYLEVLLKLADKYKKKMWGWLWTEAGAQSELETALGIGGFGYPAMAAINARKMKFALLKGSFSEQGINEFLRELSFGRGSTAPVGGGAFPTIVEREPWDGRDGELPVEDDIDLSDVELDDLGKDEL
Starred values were filed as active, the others as inactive; ? = inconclusive; · = not tested or not shown.

SMILES	CFTR F508del cor	DENV2 CPE	Cneo AK release	PDI turbidity	C2C12 statin	ERp5 block
COc1ccc(-c2ccc3c(c2)[C@H]2[C@H](CCN2C(=O)CN2CCOCC2)[C@@H](CO)N3)cc1	0	100*	15	·	21	0
O=C(Cc1ccccn1)N[C@@H]1CC[C@@H](CCn2cc(-c3ccccc3)nn2)O[C@@H]1CO	5	9	-2	·	4	-3
CCCC#Cc1ccc2c(c1)[C@@H]1[C@@H](CCN1C(=O)CC1CC1)[C@@H](CO)N2C	0	74*	0	·	12	5
COc1cccc(/C=C/C(=O)NCCc2ccc(OC)c(OC)c2)c1	1	99*	·	0	·	5
CC1(Cc2ccc(Cl)cc2)C(=O)Nc2ccc(-c3cccnc3)cc21 (stereo not drawn)	4	8	0	11	116*	3
Cc1noc(C)c1S(=O)(=O)Nc1ccc2c(c1)C(=O)N([C@H](C)CO)C[C@@H](C)[C@@H](CN(C)Cc1ccc(C(=O)O)cc1)OCCCC[C@@H](C)O2	-2	38*	-2	·	·	4
C[C@H]1CN([C@@H](C)CO)S(=O)(=O)c2ccc(-c3ccccc3)cc2O[C@@H]1CN(C)C(=O)C1CCC1	0	·	·	·	19	·
COc1cc(OC)cc(-c2nc3nc(C)c(CCC(=O)O)c(C)n3n2)c1	·	·	0	4	117*	·
C#Cc1ccc(C(=O)Nc2ccc(N3CCC(C)CC3)c(C(N)=O)c2)cc1	16*	-1	·	-1	·	3
CN(C)C(=O)c1cccc(-c2ccc([C@H]3[C@H]4CN(C(=O)CC5CC5)CC(=O)N4[C@H]3CO)cc2)c1	-2	21*	·	·	·	4
COCCOC(=O)C1=C(C)NC(=O)NC1C1CC=CCC1 (stereo not drawn)	3	1	-1	6	11	-3
O=C(c1ccccn1)N1C[C@@H]2[C@H](c3ccccc31)[C@@H](CO)N2C(=O)c1ccccn1	-3	69*	-4	·	-4	·
COc1ccc(CN(C)C[C@H]2OCCCC[C@@H](C)Oc3ccc(NC(=O)NC(C)C)cc3C(=O)N([C@@H](C)CO)C[C@@H]2C)cc1	3	-6	1	·	-12	1
COc1ccc([C@H]2CC(=O)C=C(c3cc(OC)ccc3OC)C2)cc1	4	·	-2	-3	11	1
CN(C(=O)COC(=O)c1ccc(S(=O)(=O)N2CCOCC2)cc1)c1ccccc1	1	81*	-1	-2	-1	5
CCN(CC)C(=O)c1sc(NC(=O)C(Sc2ccccc2)c2ccccc2)c(C(=O)OC(C)C)c1C (stereo not drawn)	·	·	-2	-1	101*	·
COc1ccc2c3c([nH]c2c1)[C@@H](CO)N(C(=O)C1CCCCC1)CC31CCN(C(=O)NC(C)C)CC1	2	-10	·	·	·	-5
Cc1noc(C)c1NC(=O)Nc1ccc2c(c1)C(=O)N([C@H](C)CO)C[C@@H](C)[C@H](CN(C)Cc1ccccc1)OCCCC[C@@H](C)O2	-1	8	22	·	·	5
CC(C)(C)c1[nH]nc2c1C(c1ccoc1)C(C#N)=C(N)O2 (stereo not drawn)	·	·	6	-7	92*	·
C[C@H]1CN([C@@H](C)CO)C(=O)c2cc(NC(=O)Nc3ccccc3)ccc2O[C@@H]1CN(C)Cc1ccncc1	1	-4	2	·	-7	-3
CC(C)CC#Cc1cnc2c(c1)C(=O)N([C@H](C)CO)C[C@H](C)[C@@H](CN(C)C(=O)c1ccc3c(c1)OCO3)O2	-3	6	-3	·	4	-2
CCCNC(=O)[C@H]1[C@H](CO)[C@H]2Cn3c(cccc3=O)[C@@H]1N2Cc1cc(F)ccc1F	0	-7	60	·	-6	0
Cc1occc1-c1nnc(SCC(=O)c2ccc(Cl)cc2)n1CC1CCCO1 (stereo not drawn)	·	·	0	-6	137*	4
